Test results taken from ChEMBL document CHEMBL4765449, “Synthesis, biological evaluation and toxicity of novel tetrandrine analogues” (Eur J Med Chem, 2020).
Calls of active or inactive are those of the source. No cut-off for these calls is given here.

Key:
HepaRG [1] = assay: Cytotoxicity against human HepaRG cells assessed as reduction in cell viability at 10 uM measured after 24 hrs by Celltiter-blue cell viability assay; type: cell-based
Outline: (§1)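 Differentiated HepaRG cells (Maintenance/Metabolism medium) exposed 24 h to 10 or 20 μM compound; viability by CellTiter-Blue, normalized to vehicle control. Means ± SEM of three independent experiments.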

HepaRG [2] = assay: Cytotoxicity against human HepaRG cells assessed as reduction in cell viability at 20 uM measured after 24 hrs by Celltiter-blue cell viability assay; type: cell-based; outline: as §1
HepaRG [3] = assay: Cytotoxicity against human HepaRG cells overexpressing EGFP-CYP3A4 assessed as reduction in cell viability at 10 uM measured after 24 hrs by propidium iodide staining based flow cytometry; type: ADME
Outline: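 HepaRG cells, differentiated, transiently transfected with pcDNA3-CYP3A4-EGFP or empty vector 16 h before stimulation; 10 μM compound for 24 h. Propidium iodide (5 μg/mL in PBS) staining, flow cytometry without FSC/SSC gating; specific cell death = % dead (treated) − % dead (control). Three independent experiments.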

HepG2 [4] = assay: Cytotoxicity against human HepG2 cells overexpressing EGFP-CYP3A4 assessed as reduction in cell viability at 15 uM measured after 24 hrs by propidium iodide staining based flow cytometry; type: functional
Outline: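 HepG2 stably transfected (G418 0.5 mg/mL, four weeks; plasmid confirmed by PCR) with pcDNA3-CYP3A4-EGFP or empty vector, 0.1 × 10^6 per well, adhered overnight; 15 μM compound 24 h. Propidium iodide staining and flow cytometry; specific cell death relative to control. Three independent experiments.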

CEM [5] = assay: Inhibition of P-gp in vincristine-resistant human CEM cells at 0.1 to 1 uM using calcein-AM as substrate preincubated for 30 mins followed by compound washout and subsequent substrate addition measured after 60 mins by flow cytometric analysis; type: cell-based; settings: dose 0.1-1 µM
CCRF-CEM [6] = assay: Effect on P-gp expression in vincristine-resistant human CEM cells at 1 uM measured after 1.5 hrs by immunostaining based flow cytometry; type: functional, cell-based
Outline: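 VCR-R CEM, 2 × 10^4 cells, 1 μM compound 1.5 h at 37 °C; washed in ice-cold 1% BSA/PBS, stained 30 min at 4 °C in dark with FITC anti-human P-gp, isotype control for background; flow cytometry, gMFI normalized to DMSO. Three independent experiments.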

CEM [7] = assay: Inhibition of P-gp in vincristine-resistant human CEM cells assessed as potentiation of vincristine-induced apoptosis 1 uM measured after 48 hrs by propidium iodide staining based flow cytometry; type: cell-based
Outline: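 VCR-R CEM, 0.125 × 10^6 per well, rested 4 h, then incubated 48 h with increasing vincristine with or without 1 μM compound; apoptosis by propidium iodide staining and flow cytometry. Three independent experiments.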

CEM [8] = assay: Effect on AKT phosphorylation at Ser473 residue in vincristine-resistant human CEM cells at 5 uM measured after 24 hrs by Western blot analysis; type: cell-based
Outline: (§2)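 VCR-R CEM cells, 2 × 10^6 per well, seeded 4 h before 5 μM compound or DMSO for 24 h; RIPA lysis, SDS-PAGE, PVDF blotting, chemiluminescence. Probed for p-Akt (Ser473), total Akt, PARP, Bcl-xL, Mcl-1; stain-free total protein as loading control.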

CCRF-CEM [9] = assay: Effect on Bcl-XL expression in vincristine-resistant human CEM cells at 5 uM measured after 24 hrs by Western blot analysis; type: functional, cell-based; outline: as §2
CCRF-CEM [10] = assay: Effect on MCL1 expression in vincristine-resistant human CEM cells at 5 uM measured after 24 hrs by Western blot analysis; type: functional, cell-based; outline: as §2
CCRF-CEM [11] = assay: Induction of apoptosis in vincristine-resistant human CEM cells assessed as increase in PARP cleavage at 5 uM measured after 24 hrs by Western blot analysis; type: functional, cell-based; outline: as §2
CCRF-CEM [12] = assay: Induction of mitochondrial membrane disruption in vincristine-resistant human CEM cells at 5 uM measured after 24 hrs by JC-1 dye based flow cytometric analysis; type: functional, cell-based
Outline: (§3)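 Cells (HepG2 adhered overnight; VCR-R CEM seeded 4 h before) treated with DMSO or 5 μM for 24 h; JC-1 (1 μg/mL) 1 h before harvest, PBS wash, flow cytometry; green shift read as loss of ΔΨm. CCCP (100 μM, 1 h) positive control; elacridar (5 μM) present for CEM staining.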

HepG2 [13] = assay: Induction of apoptosis in human HepG2 cells assessed as increase in PARP cleavage at 5 uM measured after 24 hrs by Western blot analysis; type: functional, cell-based
Outline: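 HepG2, 0.5 × 10^6 per well, adhered overnight, then DMSO or 5 μM compound; RIPA lysates immunoblotted by SDS-PAGE/PVDF with chemiluminescent detection.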

HepG2 [14] = assay: Induction of mitochondrial membrane disruption in human HepG2 cells at 5 uM measured after 24 hrs by JC-1 dye based flow cytometric analysis; type: functional, cell-based; outline: as §3
HUVEC = assay: Cytotoxicity against HUVEC assessed as reduction in cell viability at 1 to 10 uM measured after 24 hrs by Celltiter-blue cell viability assay; type: cell-based; settings: human, dose 1-10 µM
Outline: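 HUVECs seeded, adhered overnight, exposed 24 h to 1, 5 and 10 μM; CellTiter-Blue viability normalized to vehicle control; three independent experiments.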

[15] = Cytotoxicity against human PBMC assessed as reduction in cell viability at 1 to 10 uM measured after 48 hrs by propidium iodide staining based flow cytometry

Structure (SMILES): COc1cc2c3cc1Oc1c(OC)c(OC)cc4c1C(Cc1cc(cs1)Oc1ccc(cc1)CC3N(C)CC2)N(C)CC4 (racemic; form 2) [listing 1 of 2 here]
- Activity (HepaRG [1]): Toxic
- Activity (HepaRG [2]): Toxic
- Activity (HepaRG [3]): Toxic

Structure (SMILES): COc1cc2c3cc1Oc1c(OC)c(OC)cc4c1C(CCCCOc1ccc(cc1)CC3N(C)CC2)N(C)CC4 (racemic) [listing 1 of 2 here]
- Activity (HepaRG [3]): Toxic

Structure (SMILES): COc1cc2c3cc1Oc1c(OC)c(OC)cc4c1C(Cc1ccc(Cl)c(c1)Oc1ccc(cc1)CC3N(C)CC2)N(C)CC4 (mixture of isomers)
- Activity (HepG2 [4]): Active
- inhibition (CEM [5]): Active
- Activity (CCRF-CEM [6]): inactive
- inhibition (CEM [7]): Active
- Activity (CEM [8]): inactive
- Activity (CCRF-CEM [9]): inactive
- Activity (CCRF-CEM [10]): inactive
- Activity (CCRF-CEM [11]): Active
- Activity (CCRF-CEM [12]): Active
- Activity (HepG2 [13]): inactive
- Activity (HepG2 [14]): inactive

Structure (SMILES): COc1cc2c3cc1Oc1c(OC)c(OC)cc4c1[C@@H](Cc1ccc(O)c(c1)Oc1ccc(cc1)C[C@@H]3N(C)CC2)N(C)CC4
- Activity (HepG2 [4]): Active

Structure (SMILES): COc1ccc2cc1Oc1ccc(cc1)C[C@H]1c3cc(c(OC)cc3CCN1C)Oc1c(OC)c(OC)cc3c1[C@H](C2)N(C)CC3 [FANCHININ]
- Activity (HepaRG [1]): Toxic
- Activity (HepaRG [2]): Toxic
- Activity (HepaRG [3]): Toxic
- Activity (HepG2 [4]): Active
- inhibition (CEM [5]): Active
- Activity (CCRF-CEM [6]): inactive
- inhibition (CEM [7]): Active
- Activity (CEM [8]): inactive
- Activity (CCRF-CEM [9]): inactive
- Activity (CCRF-CEM [10]): inactive
- Activity (CCRF-CEM [12]): inactive
- Activity (HepG2 [13]): inactive
- Activity (HepG2 [14]): inactive
- Activity (HUVEC): Toxic
- Activity [15]: Toxic

Structure (SMILES): COc1cc2c3cc1Oc1c(OC)c(OC)cc4c1C(Cc1ccc(OC(F)(F)F)c(c1)Oc1ccc(cc1)CC3N(C)CC2)N(C)CC4 (racemic; form 2)
- Activity (HepaRG [3]): Toxic

Structure (SMILES): COc1cc2c3cc1Oc1c(OC)c(OC)cc4c1C(Cc1cccc(c1)Oc1ccc(cc1)CC3N(C)CC2)N(C)CC4 (racemic; form 1) [listing 1 of 2 here]
- Activity (HepG2 [4]): Active
- inhibition (CEM [5]): Active
- Activity (CCRF-CEM [6]): inactive
- inhibition (CEM [7]): Active
- Activity (CEM [8]): inactive
- Activity (CCRF-CEM [9]): inactive
- Activity (CCRF-CEM [10]): inactive
- Activity (CCRF-CEM [11]): Active
- Activity (CCRF-CEM [12]): inactive
- Activity (HepG2 [13]): inactive
- Activity (HepG2 [14]): inactive

Structure (SMILES): COc1cc2c3cc1Oc1c(OC)c(OC)cc4c1C(Cc1ccc(Cl)c(c1)Oc1ccc(cc1)CC3N(C)CC2)N(C)CC4 (racemic) [listing 1 of 2 here]
- Activity (HepG2 [4]): Active
- inhibition (CEM [5]): Active
- Activity (CCRF-CEM [6]): inactive
- inhibition (CEM [7]): Active
- Activity (CEM [8]): inactive
- Activity (CCRF-CEM [9]): inactive
- Activity (CCRF-CEM [10]): inactive
- Activity (CCRF-CEM [12]): inactive
- Activity (HepG2 [13]): inactive
- Activity (HepG2 [14]): inactive

Structure (SMILES): COc1cc2c(cc1OC)[C@@H](Cc1ccc(Oc3cc(C[C@@H]4c5cc(OC)c(OC)cc5CCN4C)ccc3O)cc1)N(C)CC2
- Activity (HepG2 [4]): Active

Structure (SMILES): COc1cc2c3cc1Oc1c(OC)c(OC)cc4c1C(CCCCOc1ccc(cc1)CC3N(C)CC2)N(C)CC4 (single isomer, unassigned; diastereomer 2) [listing 1 of 2 here]
- Activity (HepG2 [4]): Active
- inhibition (CEM [5]): inactive
- Activity (CCRF-CEM [6]): inactive
- inhibition (CEM [7]): inactive
- Activity (CEM [8]): inactive
- Activity (CCRF-CEM [9]): inactive
- Activity (CCRF-CEM [10]): inactive
- Activity (CCRF-CEM [12]): inactive
- Activity (HepG2 [13]): inactive
- Activity (HepG2 [14]): inactive

Structure (SMILES): COc1cc2c3cc1Oc1c(OC)c(OC)cc4c1C(Cc1cccc(c1)Oc1ccc(cc1)CC3N(C)CC2)N(C)CC4 (racemic; form 2) [listing 1 of 2 here]
- Activity (HepG2 [4]): Active
- inhibition (CEM [5]): Active
- Activity (CCRF-CEM [6]): inactive
- inhibition (CEM [7]): Active
- Activity (CEM [8]): inactive
- Activity (CCRF-CEM [9]): inactive
- Activity (CCRF-CEM [10]): inactive
- Activity (CCRF-CEM [12]): Active
- Activity (HepG2 [13]): inactive
- Activity (HepG2 [14]): inactive

Structure (SMILES): COc1cc2c3cc1Oc1c(OC)c(OC)cc4c1C(Cc1cc(cs1)Oc1ccc(cc1)CC3N(C)CC2)N(C)CC4 (racemic; form 1)
- Activity (HUVEC): Toxic
- Activity [15]: Toxic

Structure (SMILES): COc1cc2c3cc1Oc1c(OC)c(OC)cc4c1C(Cc1cccc(c1)Oc1ccc(cc1)CC3N(C)CC2)N(C)CC4 (racemic; form 2) [listing 2 of 2 here]
- Activity (HepaRG [2]): Toxic
- Activity (HepaRG [3]): Toxic

Structure (SMILES): COc1cc2c3cc1Oc1c(OC)c(OC)cc4c1C(Cc1cc(cs1)Oc1ccc(cc1)CC3N(C)CC2)N(C)CC4 (racemic; form 2) [listing 2 of 2 here]
- Activity (HepG2 [4]): Active
- inhibition (CEM [5]): Active
- Activity (CCRF-CEM [6]): inactive
- inhibition (CEM [7]): Active
- Activity (CEM [8]): inactive
- Activity (CCRF-CEM [9]): inactive
- Activity (CCRF-CEM [10]): inactive
- Activity (CCRF-CEM [12]): inactive
- Activity (HepG2 [13]): inactive
- Activity (HepG2 [14]): inactive

Structure (SMILES): COc1cc2c3cc1Oc1c(OC)c(OC)cc4c1C(Cc1cccc(c1)Oc1ccc(cc1)CC3N(C)CC2)N(C)CC4 (racemic; form 1) [listing 2 of 2 here]
- Activity (HepaRG [1]): Toxic

Structure (SMILES): COc1cc2c3cc1Oc1c(OC)c(OC)cc4c1C(CCCCOc1ccc(cc1)CC3N(C)CC2)N(C)CC4 (single isomer, unassigned; diastereomer 2) [listing 2 of 2 here]
- Activity (HepaRG [1]): Toxic
- Activity (HepaRG [2]): Toxic

Structure (SMILES): COc1cc2c3cc1Oc1c(OC)c(OC)cc4c1C(CCCCOc1ccc(cc1)CC3N(C)CC2)N(C)CC4 (racemic) [listing 2 of 2 here]
- Activity (HepG2 [4]): Active
- inhibition (CEM [5]): inactive
- Activity (CCRF-CEM [6]): inactive
- inhibition (CEM [7]): inactive
- Activity (CEM [8]): inactive
- Activity (CCRF-CEM [9]): inactive
- Activity (CCRF-CEM [10]): inactive
- Activity (CCRF-CEM [12]): inactive
- Activity (HepG2 [13]): inactive
- Activity (HepG2 [14]): inactive

Structure (SMILES): COc1cc2c3cc1Oc1c(OC)c(OC)cc4c1C(Cc1ccc(Cl)c(c1)Oc1ccc(cc1)CC3N(C)CC2)N(C)CC4 (racemic) [listing 2 of 2 here]
- Activity (HepaRG [3]): Toxic

Structure (SMILES): COc1cc2c3cc1Oc1c(OC)c(OC)cc4c1C(Cc1ccc(OC(F)(F)F)c(c1)Oc1ccc(cc1)CC3N(C)CC2)N(C)CC4 (racemic; form 1) [listing 1 of 2 here]
- Activity (HepG2 [4]): Active
- inhibition (CEM [5]): Active
- Activity (CCRF-CEM [6]): inactive
- inhibition (CEM [7]): Active
- Activity (CEM [8]): inactive
- Activity (CCRF-CEM [9]): inactive
- Activity (CCRF-CEM [10]): inactive
- Activity (CCRF-CEM [11]): Active
- Activity (CCRF-CEM [12]): Active
- Activity (HepG2 [13]): inactive
- Activity (HepG2 [14]): inactive

Structure (SMILES): COc1cc2c3cc1Oc1c(OC)c(OC)cc4c1C(Cc1ccc(OC(F)(F)F)c(c1)Oc1ccc(cc1)CC3N(C)CC2)N(C)CC4 (racemic; form 1) [listing 2 of 2 here]
- Activity (HepaRG [1]): Toxic
- Activity (HepaRG [2]): Toxic
- Activity (HUVEC): Toxic
- Activity [15]: Toxic
